Laboratory results as given in paper PMC11352836 (Science Advances, 2024).
Peptide text beside a SMILES is read from it. * marks the point of attachment. Cbz = O=C(OCc1ccccc1)*

What was measured:
ENL [1] = molecular target: T1, ENL (Homo sapiens, UniProt Q03111); format: cell-based; conditions: MV4;11 cells pretreated 1 hour, then 100 nM MS41 for 2 hours
T1 sequence (Q03111 1-559): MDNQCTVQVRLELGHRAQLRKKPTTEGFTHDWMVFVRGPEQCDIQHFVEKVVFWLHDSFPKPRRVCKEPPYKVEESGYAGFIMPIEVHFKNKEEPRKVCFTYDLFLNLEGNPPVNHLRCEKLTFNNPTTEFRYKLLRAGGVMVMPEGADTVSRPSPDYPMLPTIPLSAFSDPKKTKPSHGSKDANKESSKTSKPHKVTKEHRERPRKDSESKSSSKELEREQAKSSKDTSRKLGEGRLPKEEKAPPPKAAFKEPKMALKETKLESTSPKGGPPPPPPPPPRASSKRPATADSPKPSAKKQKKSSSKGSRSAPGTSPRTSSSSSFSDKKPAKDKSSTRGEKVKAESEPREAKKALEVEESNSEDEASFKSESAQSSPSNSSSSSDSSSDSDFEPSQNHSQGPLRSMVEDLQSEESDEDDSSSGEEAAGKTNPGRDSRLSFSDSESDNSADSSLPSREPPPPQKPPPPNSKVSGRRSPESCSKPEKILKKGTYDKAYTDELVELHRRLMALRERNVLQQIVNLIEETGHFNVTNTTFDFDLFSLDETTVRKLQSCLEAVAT
Summary of the method: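 MV4;11 cells were pretreated 1 h with graded concentrations of a YEATS-domain ligand, a VHL ligand, proteasome inhibitor MG132, or neddylation inhibitor MLN4924, then given 100 nM test compound for 2 h. Separately, control-sgRNA or VHL-sgRNA MV4;11 cells got graded test compound for 24 h. ENL and VHL were read by immunoblot.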

RS4;11 cells = assay: Cell viability assay; format: cell-based, human; conditions: RS4;11, 6 days
MV4;11 cells [2] = assay: Cell cycle and apoptosis assay; format: cell-based, human; conditions: MV4;11, 100 nM
Summary of the method: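 Cells were harvested at set time points. For cell cycle, cells in HBSS/2% FBS were fixed with dropwise ice-cold 70% ethanol and stained with DAPI. For apoptosis, cells were PBS-washed at 1×10^6 cells/ml in binding buffer, stained with FITC-annexin V plus propidium iodide for 15 min at RT, and run on flow cytometry within 1 h.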

ENL [3] = molecular target: T1, ENL; assay: Endogenous ENL degradation by immunoblotting in human leukemia cell lines; format: cell-based; conditions: MV4;11 cells; 1 nM to 10 μM, 6 and 24 hours
Summary of the method: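 MV4;11 and Jurkat cells were treated with DMSO or graded test-compound concentrations for 6 or 24 h. Cells were lysed in Tris/250 mM NaCl/0.5% Triton X-100/glycerol buffer with DTT and protease inhibitors. Bradford-equalised lysates were immunoblotted for ENL, with β-actin as loading control.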

MV4;11 cells [4] = assay: MS-based global quantitative; format: cell-based, human; conditions: MV4;11, 100 nM, 2 or 6 hours; cutoff P value <0.05 and fold change >1.5
Summary of the method: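 MV4;11 cells (10^6 per sample, three biological replicates) were exposed to 100 nM test compound or DMSO for 2 or 6 h. Pellets were solubilised in 8 M urea/50 mM Tris pH 8.0, reduced with 5 mM DTT and alkylated with 15 mM iodoacetamide. After fourfold dilution, samples were digested with trypsin (1:100, overnight, RT), desalted on C18 and analysed by nanoLC-MS. Proteins with ≥2 razor+unique peptides were compared by two-sample t test.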

MV4;11 cells [5] = assay: RNA-seq analysis in MV4; format: cell-based, human; conditions: MV4;11, 6 and 24 hours
HEK293 cells = assay: RT-qPCR of HOXA11 and HOXA13 in HEK293 cells expressing ENL mutants; format: cell-based, human; conditions: HEK293 stable cells, 100 nM, 72 hours
Summary of the method: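 HEK293 stable lines expressing ENL mutants were treated with DMSO, 100 nM test compound or 100 nM controls for 72 h. HOXA11 and HOXA13 mRNA was measured by RT-qPCR in three independent experiments, reported as mean ± SEM with Student's t test.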

MV4;11 cells [6] = assay: RT-qPCR of ENL target genes and ENL in MV4; format: cell-based, human; conditions: MV4;11, 24 hours
KASUMI1 cells = assay: Colony formation assay; format: cell-based, human; conditions: KASUMI1, 100 nM, 10 days
SEMK2 cells = assay: Cell viability assay; format: cell-based, human; conditions: SEMK2, 6 days
ENL YEATS domain = molecular target: T2, ENL YEATS domain (Homo sapiens, UniProt Q03111); assay: AlphaScreen assay, ENL YEATS-H3K9ac interaction; format: binding
T2 sequence (Q03111 1-145): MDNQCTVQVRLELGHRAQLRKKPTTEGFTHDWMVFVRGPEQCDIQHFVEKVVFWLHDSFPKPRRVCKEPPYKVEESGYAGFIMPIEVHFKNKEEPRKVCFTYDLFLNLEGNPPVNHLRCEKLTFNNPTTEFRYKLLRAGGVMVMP

MV4;11 cells [7] = assay: Cell viability assay; format: cell-based, human; conditions: MV4;11, 6 days
ENL [8] = conditions: cited from earlier work
IKZF1 = conditions: cited from earlier work
[9] = tested on: xenograft leukemia models; conditions: cited from earlier work
[10] = cited from earlier work
MV4;11 cells [11] = assay: Drug synergy test, MS41 with doxorubicin; format: cell-based, human; conditions: MV4;11, cotreatment, 6 days
Summary of the method: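 MV4;11 cells were given DMSO, test compound, doxorubicin, or the combination at graded concentrations for 6 days. Viability was read by CellTiter-Glo luminescence.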

Compound: CC(C)C[C@@H](C=O)NC(=O)[C@H](CC(C)C)NC(=O)[C@H](CC(C)C)NC(=O)OCc1ccccc1 [MG132] (Cbz-Leu-Leu-Leu-aldehyde)
- effect of pretreatment on MS41-mediated ENL degradation (ENL [1]): effectively blocked

Compound: NS(=O)(=O)OC[C@@H]1C[C@@H](n2ccc3c(N[C@H]4CCc5ccccc54)ncnc32)C[C@@H]1O [MLN4924]
- effect of pretreatment on MS41-mediated ENL degradation (ENL [1]): effectively blocked

Compound: Cc1ncsc1-c1ccc([C@H](C)NC(=O)[C@H]2C[C@H](O)CN2C(=O)[C@@H](NC(=O)CCCCCCCCCNC(=O)c2ccc3c(c2)[C@H](NC(=O)c2cc(-c4ccc(C(=O)N(C)C)c(O)c4)on2)CC3)C(C)(C)C)cc1 [MS41N]
- cell growth suppression (RS4;11 cells): did not suppress cell growth
- apoptosis (MV4;11 cells [2]): had no such effects
- cell cycle profile (MV4;11 cells [2]): had no such effects
- endogenous ENL protein degradation (immunoblot) (ENL [3]): did not induce ENL degradation, even at 10 μM
- proteome-wide selectivity (change in protein abundance) (MV4;11 cells [4]): did not substantially alter the abundance of any proteins
- changes in gene expression (RNA-seq) (MV4;11 cells [5]): did not induce substantial changes in gene expression
- HOXA11 and HOXA13 gene expression induced by ENL mutants (HEK293 cells): had no or only minor effects on HOXA11 and HOXA13 gene expression
- mRNA levels of ENL (RT-qPCR) (MV4;11 cells [6]): did not affect mRNA levels of ENL
- clonogenic potential (colony formation) (KASUMI1 cells): but not MS41N or PFI-6
- cell growth suppression (SEMK2 cells): did not suppress cell growth
- IC50 (ENL YEATS domain): 117 nM
- cell growth suppression (MV4;11 cells [7]): did not suppress cell growth

Compound: O=C(COc1cccc2c1C(=O)N(C1CCC(=O)NC1=O)C2=O)NCCOCCOCCNS(=O)(=O)Nc1cccc(-c2cn3cc(C(=O)NC4CCC4)ccc3n2)c1 (centres unmarked) [SR-1114]
- ENL depletion (ENL [8]): able to induce ENL depletion
- IKZF1 degradation (off-target) (IKZF1): concurrent degradation of IKZF1

Compound: C[C@H]1CCCN1Cc1cc2cnc(NC(=O)c3ccc4c(cnn4C)c3)cc2[nH]1 [TDI-11055]
- in vivo efficacy [9]: in vivo efficacy in xenograft leukemia models

Compound: Cc1ncsc1-c1ccc(CNC(=O)[C@@H]2C[C@@H](O)CN2C(=O)[C@@H](NC(=O)C2(C#N)CC2)C(C)(C)C)cc1 [VH298]
- effect of pretreatment on MS41-mediated ENL degradation (ENL [1]): hindered MS41-mediated ENL degradation

Compound: Cc1ncsc1-c1ccc(CNC(=O)[C@@H]2C[C@@H](O)CN2C(=O)[C@@H](NC(=O)CCOCCNC(=O)c2ccc3c(c2)[C@H](NC(=O)c2cc(-c4ccc(C(=O)N(C)C)c(O)c4)on2)CC3)C(C)(C)C)cc1 [compound 1]
- antitumor activity [10]: exhibiting antitumor activity

Compound: COc1cccc2c1C(=O)c1c(O)c3c(c(O)c1C2=O)C[C@@](O)(C(=O)CO)C[C@@H]3O[C@H]1C[C@H](N)[C@H](O)[C@H](C)O1 [doxorubicin]
- interaction of MS41 and doxorubicin (Bliss independence model) (MV4;11 cells [11]): strong synergistic effect
